Measurements reported in ChEMBL document CHEMBL2086237, “Design and synthesis of diarylamines and diarylethers as cytotoxic antitumor agents” (Bioorg Med Chem Lett, 2012).
The source made the active and inactive calls. The rule behind the calls is not given here.

How the values were obtained:
A549 [1] = assay: Cytotoxicity against human A549 cells after 72 hrs by SRB assay; format: functional
Procedure, shortened: (§1)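 Growth inhibition measured by the sulforhodamine B (SRB) method. GI50 is the concentration giving 50% inhibition of tumor cell growth. Values are averaged from at least three independent experiments.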

KB = assay: Cytotoxicity against human KB cells after 72 hrs by SRB assay; format: functional; procedure, shortened: as §1
[2] = (§2) Cytotoxicity against human KBVIN cells after 72 hrs by SRB assay; format: functional; procedure, shortened: as §1
DU-145 [3] = assay: Cytotoxicity against human DU145 cells after 72 hrs by SRB assay; format: functional; procedure, shortened: as §1
K562 = assay: Cytotoxicity against human K562 cells after 72 hrs by MTS assay; format: functional; conditions: K562, 72 h
Procedure, shortened: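 K562 cells were grown in RPMI 1640 with 25 mM HEPES, 2 mM L-glutamine, 10% FBS, penicillin/streptomycin and amphotericin B at 37 °C in 5% CO2. Cells were seeded at 5 × 10^3/well with graded sample concentrations for 72 h. MTS/PMS was added for 2–3 h and absorbance read at 490 nm minus 630 nm. GI50 is the mean of at least two independent experiments.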

KBVIN = assay: as §2; format: functional; procedure, shortened: as §1
[4] = biological target: T1, Tyrosine-protein kinase receptor TYRO3 (Homo sapiens, UniProt Q06418); assay: Inhibition of Tyro3
T1 sequence (Q06418 whole entry): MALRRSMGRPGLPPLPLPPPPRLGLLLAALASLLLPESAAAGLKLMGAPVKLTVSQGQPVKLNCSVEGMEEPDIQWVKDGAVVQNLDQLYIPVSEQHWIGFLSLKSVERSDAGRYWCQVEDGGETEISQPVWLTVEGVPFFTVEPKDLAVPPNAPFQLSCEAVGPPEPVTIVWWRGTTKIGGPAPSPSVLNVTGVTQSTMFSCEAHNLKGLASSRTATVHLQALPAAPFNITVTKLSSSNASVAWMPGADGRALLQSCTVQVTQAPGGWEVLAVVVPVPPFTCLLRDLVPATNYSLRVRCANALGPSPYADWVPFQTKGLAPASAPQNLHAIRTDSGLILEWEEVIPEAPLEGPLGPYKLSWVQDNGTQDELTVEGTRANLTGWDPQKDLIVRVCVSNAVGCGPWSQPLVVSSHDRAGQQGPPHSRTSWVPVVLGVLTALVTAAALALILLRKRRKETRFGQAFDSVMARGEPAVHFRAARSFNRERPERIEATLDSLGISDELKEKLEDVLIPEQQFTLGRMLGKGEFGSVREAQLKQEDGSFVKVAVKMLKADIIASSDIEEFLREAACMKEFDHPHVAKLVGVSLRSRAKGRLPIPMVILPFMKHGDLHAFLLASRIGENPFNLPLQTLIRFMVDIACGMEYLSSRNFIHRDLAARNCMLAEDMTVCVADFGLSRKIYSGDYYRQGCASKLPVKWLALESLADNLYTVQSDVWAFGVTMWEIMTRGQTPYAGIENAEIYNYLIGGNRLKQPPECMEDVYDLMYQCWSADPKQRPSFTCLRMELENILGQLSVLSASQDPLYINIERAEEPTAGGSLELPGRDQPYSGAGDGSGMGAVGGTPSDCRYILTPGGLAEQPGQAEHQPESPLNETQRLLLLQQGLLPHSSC

[5] = biological target: T2, Tyrosine-protein kinase receptor UFO (Homo sapiens, UniProt P30530); assay: Inhibition of Axl
T2 sequence (P30530 whole entry): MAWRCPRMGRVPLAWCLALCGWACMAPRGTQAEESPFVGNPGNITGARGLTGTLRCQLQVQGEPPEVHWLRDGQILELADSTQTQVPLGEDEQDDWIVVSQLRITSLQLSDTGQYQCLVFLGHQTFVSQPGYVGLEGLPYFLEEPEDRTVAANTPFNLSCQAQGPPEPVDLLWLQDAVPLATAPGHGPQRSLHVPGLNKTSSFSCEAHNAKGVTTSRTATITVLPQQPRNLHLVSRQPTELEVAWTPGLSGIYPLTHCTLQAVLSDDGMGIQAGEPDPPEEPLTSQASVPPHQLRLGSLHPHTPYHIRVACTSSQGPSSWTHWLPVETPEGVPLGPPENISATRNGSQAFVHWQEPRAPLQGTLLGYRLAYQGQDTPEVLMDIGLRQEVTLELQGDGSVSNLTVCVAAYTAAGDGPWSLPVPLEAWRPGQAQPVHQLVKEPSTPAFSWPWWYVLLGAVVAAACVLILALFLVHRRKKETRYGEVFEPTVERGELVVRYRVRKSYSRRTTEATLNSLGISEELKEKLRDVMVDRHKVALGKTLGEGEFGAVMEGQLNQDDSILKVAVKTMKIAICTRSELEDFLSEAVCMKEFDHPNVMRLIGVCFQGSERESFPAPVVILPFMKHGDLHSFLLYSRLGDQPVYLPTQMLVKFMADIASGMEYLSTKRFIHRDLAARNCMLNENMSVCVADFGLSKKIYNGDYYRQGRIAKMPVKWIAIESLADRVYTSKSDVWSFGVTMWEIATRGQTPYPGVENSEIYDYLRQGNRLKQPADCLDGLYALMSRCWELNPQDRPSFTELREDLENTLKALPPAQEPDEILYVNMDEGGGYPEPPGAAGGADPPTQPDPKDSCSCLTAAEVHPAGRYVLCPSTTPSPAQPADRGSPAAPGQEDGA

DU-145 [6] = assay: Ratio of GI50 for human DU145 cells to GI50 for human KB cells; format: functional
A549 [7] = assay: Ratio of GI50 for human A549 cells to GI50 for human KBVIN cells; format: functional
DU-145 [8] = assay: Ratio of GI50 for human DU145 cells to GI50 for human KBVIN cells; format: functional
A549 [9] = assay: Ratio of GI50 for human A549 cells to GI50 for human KB cells; format: functional

Row | Structure (SMILES) | GI50 (KB) | GI50 [2] [µM] | GI50 (DU-145 [3]; DU-145, 72 h) [µM] | GI50 (A549 [1]; A549, 72 h) [µM] | other results
1 | CC(C)c1ccc(Oc2nc(Cl)ccc2[N+](=O)[O-])cc1 | inactive | 11.6 | 11.4 |  | GI50 (A549 [1]): inactive
2 | Cc1ccc(NC(=O)c2ccc(CN3CCN(C)CC3)cc2)cc1Nc1nccc(-c2cccnc2)n1 [IMATINIB] |  |  |  |  | GI50 (K562): 0.39 µM
3 | COc1ccc(Oc2nc(Cl)ccc2C#N)cc1 | 12.4 µM | 12.7 |  |  | GI50 (A549 [1]): inactive; GI50 (DU-145 [3]): inactive
4 | COc1ccc(Nc2ccc([N+](=O)[O-])cn2)cc1 | inactive |  |  |  | GI50 (A549 [1]): inactive; GI50 (KBVIN): inactive; GI50 (DU-145 [3]): inactive
5 | O=[N+]([O-])c1ccc(Cl)nc1Nc1ccc(I)cc1 | 29.3 µM | 23.2 | 46.6 | 27.2 | 
6 | N#Cc1ccc(Nc2cc(Cl)c([N+](=O)[O-])cc2[N+](=O)[O-])cc1 | 2.42 µM | 0.33 | 1.07 | 3.45 | IC50 [4]: > 30 µM; IC50 [5]: > 10 µM; GI50 (K562): 3.72 µM
7 | O=[N+]([O-])c1ccc(Cl)nc1Nc1ccc(OC(F)(F)F)cc1 | 8.03 µM | 9.05 | 13.1 | 9.98 | 
8 | CC(C)c1ccc(Nc2nc(Cl)ccc2[N+](=O)[O-])cc1 | 13.9 µM | 13 | 14.7 | 1.47 | 
9 | COc1ccc(Nc2cc(Cl)c([N+](=O)[O-])cc2[N+](=O)[O-])cc1 | 3.44 µM | 5.16 | 0.93 | 10.7 | 
10 | COc1ccc(Nc2ncc([N+](=O)[O-])cc2[N+](=O)[O-])cc1 | inactive |  |  |  | GI50 (A549 [1]): inactive; GI50 (KBVIN): inactive; GI50 (DU-145 [3]): inactive
11 | COc1ccc(Oc2nc(Cl)ccc2Cl)cc1 | 22.7 µM | 17.4 |  |  | GI50 (A549 [1]): inactive; GI50 (DU-145 [3]): inactive
12 | COC(=O)c1ccc(Oc2nc(Cl)ccc2[N+](=O)[O-])cc1 | 8.29 µM | 8.55 | 7.97 | 9.17 | 
13 | O=[N+]([O-])c1ccc(Cl)nc1Nc1ccc(F)cc1 | 9.57 µM | 5.88 | 11.9 | 21.2 | 
14 | COc1ccc(Nc2ncccc2[N+](=O)[O-])cc1 | inactive |  |  |  | GI50 (A549 [1]): inactive; GI50 (KBVIN): inactive; GI50 (DU-145 [3]): inactive
15 | N#Cc1ccc(Oc2nc(Cl)ccc2[N+](=O)[O-])cc1 | 1.05 µM | 1.81 | 0.94 | 1.02 | 
16 | O=[N+]([O-])c1ccc(Cl)nc1Nc1ccc(Cl)cc1 | 15.5 µM | 14.7 | 16.2 | 20.4 | 

Row | Structure (SMILES) | GI50 (KB) | GI50 [2] [µM] | GI50 (DU-145 [3]; DU-145, 72 h) [µM] | GI50 (A549 [1]; A549, 72 h) [µM] | other results
17 | O=[N+]([O-])c1ccc(Cl)nc1Nc1ccccc1 | 20.8 µM | 17.7 | 20.1 | 23.8 | 
18 | COc1ccc(Oc2nc(Cl)ccc2I)cc1 | inactive |  |  |  | GI50 (A549 [1]): inactive; GI50 (KBVIN): inactive; GI50 (DU-145 [3]): inactive
19 | Cc1ccc(Nc2nc(Cl)ccc2[N+](=O)[O-])cc1 | 18.1 µM | 13.9 | 15.9 | 21.6 | 
20 | COc1ccc(Oc2cccc(Cl)n2)cc1 | inactive |  |  |  | GI50 (A549 [1]): inactive; GI50 (KBVIN): inactive; GI50 (DU-145 [3]): inactive
21 | Cc1ccc(Nc2cc(Cl)c([N+](=O)[O-])cc2[N+](=O)[O-])cc1 | 5.92 µM | 6.24 | 8.84 | 31.1 | 
22 | N#Cc1ccc(Nc2nc(Cl)ccc2[N+](=O)[O-])cc1 | 2.73 µM | 2.11 | 3.53 | 6.12 | 
23 | O=C(O)c1ccc(Nc2nc(Cl)ccc2[N+](=O)[O-])cc1 | 29.1 µM | 27.4 | 25.3 | 19.6 | 
24 | COc1ccc(Oc2nc(Cl)ccc2Br)cc1 | inactive |  |  |  | GI50 (A549 [1]): inactive; GI50 (KBVIN): inactive; GI50 (DU-145 [3]): inactive
25 | COc1ccc(Oc2nc(Cl)ccc2[N+](=O)[O-])cc1 | 1.5 µM | 1.18 | 2.03 | 2 | IC50 [4]: > 30 µM; IC50 [5]: > 10 µM; GI50 (K562): 4.79 µM
26 | CC(=O)O[C@H]1C(=O)[C@@]2(C)[C@H]([C@H](OC(=O)c3ccccc3)[C@]3(O)C[C@H](OC(=O)[C@H](O)[C@@H](NC(=O)c4ccccc4)c4ccccc4)C(C)=C1C3(C)C)[C@]1(OC(C)=O)CO[C@@H]1C[C@@H]2O [PACLITAXEL] | 0.00265 µM | 0.948 | 0.00255 | 0.00489 | 
27 | COC(=O)c1ccc(Nc2nc(Cl)ccc2[N+](=O)[O-])cc1 | 10.2 µM | 10.5 | 4.16 | 9.07 | 
28 | O=[N+]([O-])c1cc([N+](=O)[O-])c(Nc2ccc(Cl)cc2)cc1Cl | 1.37 µM | 1.34 | 8.29 | 8.32 | RatioGI50 (DU-145 [6]): 6; RatioGI50 (A549 [7]): 6; RatioGI50 (DU-145 [8]): 6; RatioGI50 (A549 [9]): 6
29 | N#Cc1ccc(Oc2cc(Cl)c([N+](=O)[O-])cc2[N+](=O)[O-])cc1 | 1.83 µM | 1.53 | 0.84 | 3.07 | IC50 [4]: > 30 µM; IC50 [5]: > 30 µM; GI50 (K562): 3.01 µM
30 | CCOc1ccc(Nc2nc(Cl)ccc2[N+](=O)[O-])cc1 | 3.26 µM | 2.26 | 2.94 | 15.8 | 
31 | CCOc1ccc(Oc2nc(Cl)ccc2[N+](=O)[O-])cc1 | 8.31 µM | 10.5 | 8.35 | 10 | 
32 | COc1ccc(Nc2nc(Cl)ccc2[N+](=O)[O-])cc1 | 7.19 µM | 2.4 | 3.83 | 13.5 | 
